Laboratory results as given in paper PMC4121111 (Clinical cancer research : an official journal of the …, 2014).

What was measured:
GRPR [1] = target: T1, GRPR (Homo sapiens, UniProt P30550); assay: Cell binding study by FACS, PC3 cells; format: cell-based; details: 3×10^5 cells, 3 pmoles agent in PBS, 15 min, 4 °C, triplicates
Method in brief: (§1)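 Cell lines came from ATCC and were grown per supplier instructions. 3×10^5 cells were incubated with 3 pmoles dye-peptide conjugate in PBS for 15 min at 4 °C, and cell fluorescence was measured. A scrambled-peptide conjugate served as control. For PC3 only, specificity was tested by co-incubation with bombesin (1.5×10−11 to 1.5×10−8 moles). Triplicates.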

GRPR [2] = target: T1, GRPR; assay: Cell binding study by FACS, LNCaP cells; format: cell-based; details: 3×10^5 cells, 3 pmoles agent in PBS, 15 min, 4 °C, triplicates
Method in brief: as §1

[3] = Blood metabolism in living mice; format: in vivo
GRPR in PC3 tumors = GRPR in PC3 tumors (Homo sapiens, UniProt P30550); assay: Photoacoustic imaging of GRPR in PC3 tumors in mice; format: in vivo; details: 30 to 60 minutes post injection of 10 nmol
Chain of GRPR in PC3 tumors (P30550 whole entry): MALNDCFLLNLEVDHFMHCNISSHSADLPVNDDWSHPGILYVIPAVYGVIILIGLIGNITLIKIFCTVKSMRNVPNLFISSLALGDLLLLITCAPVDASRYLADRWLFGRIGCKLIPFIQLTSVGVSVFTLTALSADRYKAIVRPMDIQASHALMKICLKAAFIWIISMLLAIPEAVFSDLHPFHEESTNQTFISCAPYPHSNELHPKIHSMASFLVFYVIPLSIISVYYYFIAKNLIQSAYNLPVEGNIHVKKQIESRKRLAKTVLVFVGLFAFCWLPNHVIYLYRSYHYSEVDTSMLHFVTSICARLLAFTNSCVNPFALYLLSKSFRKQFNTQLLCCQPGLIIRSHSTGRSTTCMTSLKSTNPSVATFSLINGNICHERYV
Method in brief: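 Eight-week-old male nude mice carried flank PC3 xenografts (3 million cells, tumors 0.5–0.7 cm). Imaging used photoacoustic CT at 750 nm (100 views, 100 pulses/view) before and 30 and 60 min after tail-vein injection of 10 nmol agent in 200 µL PBS pH 7.4. The scrambled-peptide control group had n=4 and the active group n=6. 3D filtered back-projection; standard deviation.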

GRPR [4] = details: cited from earlier work

T1 sequence (P30550 whole entry): as above

Substance | binding to PC3 cells (cell fluorescence) (GRPR [1]) | binding to LNCaP cells (cell fluorescence) (GRPR [2]) | blood lifetime [3] | level present in blood at 60 minutes postinjection ([3]; HPLC) | composition in mouse blood at 30 minutes post injection (HPLC) ([3]; blood, 30 minutes post injection, HPLC, three mice) | proteolysis in mouse blood ([3]; blood, 30 minutes postinjection, HPLC) | composition in mouse blood at one hour post injection (HPLC) ([3]; blood, 60 minutes post injection, HPLC) | course of tumor photoacoustic signal over time (GRPR in PC3 tumors) | binding affinity (GRPR [4]) | functional activity (GRPR [4])
GGGHdFGWStaAQLV-NH2 [CAA3G-740] | did not show appreciable binding |  |  |  |  |  |  |  |  | 
GGGdFQWAVGHStaL-NH2 [AA3G-740] | intense labeling | minimal binding | short blood lifetime | low level | major peak observed in blood at 30 minutes post injection was of the parent | no indication of proteolysis | intact agent was still the major component | increased over time |  | 
dFQWAVGHStaL-NH2 |  |  |  |  |  |  |  |  | high affinity binding | antagonist activity
